Published values pooled from the literature.
Each line is one published result; the experiments were not run side by side.
Target: Interleukin-1 receptor-associated kinase 3 (IRAK3, Homo sapiens, UniProt Q9Y616)
One construct used (Q9Y616 1-596): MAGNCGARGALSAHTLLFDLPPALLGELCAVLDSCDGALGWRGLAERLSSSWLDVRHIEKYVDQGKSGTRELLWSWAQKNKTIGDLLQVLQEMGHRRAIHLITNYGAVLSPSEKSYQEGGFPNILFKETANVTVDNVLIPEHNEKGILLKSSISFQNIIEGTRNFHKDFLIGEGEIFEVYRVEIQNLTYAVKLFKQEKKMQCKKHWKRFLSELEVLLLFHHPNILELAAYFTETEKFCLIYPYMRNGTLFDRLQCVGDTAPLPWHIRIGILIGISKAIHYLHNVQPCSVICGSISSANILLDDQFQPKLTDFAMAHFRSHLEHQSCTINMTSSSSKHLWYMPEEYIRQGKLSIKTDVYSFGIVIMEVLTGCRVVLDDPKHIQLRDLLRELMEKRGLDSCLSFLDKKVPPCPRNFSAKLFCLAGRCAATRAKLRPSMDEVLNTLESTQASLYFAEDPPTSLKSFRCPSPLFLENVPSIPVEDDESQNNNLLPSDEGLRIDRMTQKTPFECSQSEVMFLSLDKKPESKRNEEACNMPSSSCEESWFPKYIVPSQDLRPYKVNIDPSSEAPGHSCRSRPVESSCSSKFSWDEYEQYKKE

Structure (SMILES) | read-out | technique | concentration | remaining binding [%]
Nc1cnc(N2CCc3cc(S(=O)(=O)Nc4c(F)cc(Cl)cc4F)cc(N4CCCC4=O)c32)nc1 | cell-free assay | competition with immobilised ligand | 1 µM | 89
COc1ncc2cc3ccccc3nc2c1C#N | cell-free assay | competition with immobilised ligand | 5 µM | 94
CCOCCn1cc(C(=O)Nc2ccc(-n3nc(-c4cccnc4)cc3C(F)(F)F)cn2)ccc1=O | cell-free assay | competition with immobilised ligand | 1 µM | 100
O=C(c1ccc(Nc2ncc(Cl)c(-c3ccc(Cl)s3)n2)cc1)N1CCC(N2CCCC2)CC1 | binding | competition with immobilised ligand | 1 µM | 1.6
Nc1ncc2c(n1)-c1c([nH]c3ccc(C#CC4CC4)cc13)CCCC2 | binding | competition with immobilised ligand | 1 µM | 71
Cc1cnn2ncc(-c3ccnc(N(C)C)n3)c2c1 | binding |  | 1 µM | 70
CS(=O)(=O)N1CCCC(NC(=O)[C@H](CCC2CCCCC2)NC(=O)c2ccc(CNc3ncnc4c3nnn4-c3ccccc3)cc2)C1 (some centres unmarked) | cell-free assay | competition with immobilised ligand | 0.1 µM | 100
C[C@@H]1CCN(c2nccc(-c3cnn4ncccc34)n2)C1 | binding |  | 1 µM | 52
O=C(c1ccc(Nc2nccc(-c3cc4ccccc4s3)n2)cc1)N1CCC(N2CCCC2)CC1 | binding | competition with immobilised ligand | 1 µM | 14
CN(CCCC(F)(F)F)c1nccc(-c2cnn3ncccc23)n1 | binding |  | 1 µM | 94
CNC(=O)Nc1ccc2c(c1)CC[C@@]21OC(=O)N(CC(=O)N(Cc2ccc(F)cc2)[C@@H](C)C(F)(F)F)C1=O | cell-free assay | competition with immobilised ligand | 1 µM | 95
O=C(NCCCN1CCOCC1)c1ccc(Nc2nccc(-c3cc4ccccc4s3)n2)cc1 | binding | competition with immobilised ligand | 1 µM | 8.4
CN(C(=O)c1ccccc1)c1cc(N(C)c2ccc3c(c2)CCc2ccc(C(=O)NCCN4CCOCC4)cc2C3=O)ccc1F | cell-free assay | competition with immobilised ligand | 1 µM | 91
CN(C)c1ncc(F)c(-c2cnn3ncccc23)n1 | binding |  | 1 µM | 100
COc1cnc(Nc2cccc(S(N)(=O)=O)c2)nc1N1CCN(c2ccccc2)CC1 | binding | competition with immobilised ligand | 1 µM | 100
c1cncc(-c2cccc(Nc3nccc(NC4CCCCC4)n3)c2)c1 | binding | competition with immobilised ligand | 10 µM | 4.5
C=CC(=O)N1CCC(C(=O)NCC(=O)N2CCN(c3nc(-c4cnc(N)nc4C(F)F)nc(N4CCOCC4)n3)CC2)CC1 | binding | competition with immobilised ligand | 1 µM | 89
CCCCN(CCCC)C(=O)CN1C[C@H](c2cc(OC)c3c(c2)OCO3)[C@@H](C(=O)O)[C@@H]1CC(C)(C)CCC | cell-free assay | competition with immobilised ligand | 1 µM | 100
CC1CCCN1c1nccc(-c2cnn3ncccc23)n1 (centres unmarked) | binding |  | 1 µM | 72
O=C(Nc1c[nH]nc1C(=O)NC1CCNCC1)c1cc(F)cc(F)c1 | binding | competition with immobilised ligand | 1 µM | 100
